Laboratory results published in ChEMBL document CHEMBL1127677, “The novel Ins(1,4,5)P3 analogue 3-amino-3-deoxy-Ins(1,4,5)P3: a pH-dependent Ins(1,4,5)P3 receptor partial agonist in SH-SY5Y neuroblastoma cells” (J Med Chem, 1994).

Legend:
[1] = Calcium mobilization in saponin permeabilised SH-SY5Y neuroblastoma cells at a pH of 7.2; format: functional, cell-based; details: Homo sapiens
Procedure, shortened: (§1)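 SH-SY5Y cells were preloaded with 45Ca2+ and permeabilized with saponin. Release from Ins(1,4,5)P3-sensitive stores was measured in cytosolic-like buffer at pH 6.8, 7.2 or 7.6, at 20–22 °C. Release was normalized to 100% using 30 μM Ins(1,4,5)P3 as an internal standard in each experiment. EC50 from curve fitting, mean ± sem, n = 4.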

[2] = biological target: T1, Type 1 InsP3 receptor isoform S2 (Sus scrofa, UniProt P79248); test: Binding affinity against IP3 receptor in pig cerebellar membranes at a pH of 6.8 using [3H]Ins(1,4,5)P3 as the radioligand.; format: cell membranes, Cerebellum, Membrane
Procedure, shortened: (§2)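 [3H]Ins(1,4,5)P3 displacement using pig cerebellar P2 membranes, assayed at pH 6.8. Buffer: 25 mM Tris/maleate, 5 mM NaHCO3, 1 mM EDTA, 0.25 mM DTT. Increasing ligand concentrations were incubated with 1.5 nM radioligand and about 70 μg membrane protein for 30 min at 4 °C. Bound ligand was separated by centrifugation. Nonspecific binding was taken with 10 μM Ins(1,4,5)P3. IC50 from curve fitting, mean ± sem, n = 3.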

[3] = Calcium mobilization in saponin permeabilised SH-SY5Y neuroblastoma cells at a pH of 6.8; format: functional, cell-based; details: Homo sapiens; procedure, shortened: as §1
[4] = Calcium mobilization in saponin permeabilised SH-SY5Y neuroblastoma cells at a pH of 7.6; format: functional, cell-based; details: Homo sapiens; procedure, shortened: as §1
[5] = biological target: T1, Type 1 InsP3 receptor isoform S2; test: Binding affinity against IP3 receptor in pig cerebellar membranes at a pH of 7.6 using [3H]Ins(1,4,5)P3 as the radioligand.; format: cell membranes, Cerebellum, Membrane
Procedure, shortened: as §2, with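 “7.6.” for “6.8.”, “50” for “70”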

T1 sequence (P79248 whole entry, canonical isoform): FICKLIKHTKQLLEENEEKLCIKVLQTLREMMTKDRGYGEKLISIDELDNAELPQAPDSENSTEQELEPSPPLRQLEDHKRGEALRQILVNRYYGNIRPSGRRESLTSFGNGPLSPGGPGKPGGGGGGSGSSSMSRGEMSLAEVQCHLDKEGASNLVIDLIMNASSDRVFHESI

| Compound | EC50 [1] | IC50 [2] | EC50 [3] | EC50 [4] | IC50 [5] |
| --- | --- | --- | --- | --- | --- |
| OC1C(O)C(OP(O)(O)=S)C(OP(O)(O)=S)C(O)C1OP(O)(O)=S (stereo unspecified) | 52 nM | 78 nM | 255 nM | 107 nM | 61 nM |
| NC1C(O)C(OP(=O)(O)O)C(O)C(OP(=O)(O)O)C1OP(=O)(O)O (stereo unspecified) | 1070 nM | 9110 nM | 3680 nM | 1490 nM | 5650 nM |
| OC1C(OP(O)(O)=S)C(O)C(OP(O)(O)=S)C(OP(O)(O)=S)C1OP(O)(O)=S (stereo unspecified) |  |  | 5320 nM |  |  |
